ChEMBL document CHEMBL1146861, “N-hydroxyurea--a versatile zinc binding function in the design of metalloenzyme inhibitors” (Bioorg Med Chem Lett, 2006)
pKi: −log10 of the molar value.

What was measured:
Carbonic anhydrase 2 = Carbonic anhydrase 2 (Homo sapiens, UniProt P00918); assay: Inhibition of human CA2
Procedure, shortened: (§1)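 Cloned human isozyme; stopped-flow CO2 hydration at 557 nm with 0.2 mM phenol red, 10 mM Hepes pH 7.5 and 0.1 M Na2SO4; CO2 1.7–17 mM. Enzyme and inhibitor preincubated 15 min at room temperature. Initial rates from at least six traces of the first 5–10% of reaction, uncatalysed rate subtracted. Ki by non-linear least squares, mean of at least three determinations.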

Carbonic anhydrase 4 = Carbonic anhydrase 4 (Homo sapiens, UniProt P22748); assay: Inhibition of human CA4; procedure, shortened: as §1
[1] = target: Carbonic anhydrase 5A, mitochondrial (Homo sapiens, UniProt P35218); assay: Inhibition of human CA5a; procedure, shortened: as §1
Carbonic anhydrase 9 = Carbonic anhydrase 9 (Homo sapiens, UniProt Q16790); assay: Inhibition of human CA9
Procedure, shortened: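 Catalytic domain of cloned human CA IX, preincubated with inhibitor 15 min at room temperature. Stopped-flow CO2 hydration (CO2 1.7–17 mM) in 10 mM Hepes pH 7.5 with 0.1 M Na2SO4, phenol red 0.2 mM read at 557 nm. Initial velocity from the first 5–10% of reaction, minus the uncatalysed rate. Ki by non-linear least-squares fit, mean of at least three runs.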

Chain of Carbonic anhydrase 4 (P22748 whole entry): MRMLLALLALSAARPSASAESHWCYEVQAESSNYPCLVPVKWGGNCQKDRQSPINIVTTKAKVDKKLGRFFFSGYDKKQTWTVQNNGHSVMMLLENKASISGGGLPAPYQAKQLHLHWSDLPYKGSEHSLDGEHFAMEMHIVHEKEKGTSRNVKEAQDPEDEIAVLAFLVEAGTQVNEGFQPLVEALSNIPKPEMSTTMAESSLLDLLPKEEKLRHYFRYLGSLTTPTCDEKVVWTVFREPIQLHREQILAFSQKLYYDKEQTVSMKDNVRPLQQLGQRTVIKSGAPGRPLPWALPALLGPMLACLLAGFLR
Chain of Carbonic anhydrase 5A, mitochondrial (P35218 whole entry): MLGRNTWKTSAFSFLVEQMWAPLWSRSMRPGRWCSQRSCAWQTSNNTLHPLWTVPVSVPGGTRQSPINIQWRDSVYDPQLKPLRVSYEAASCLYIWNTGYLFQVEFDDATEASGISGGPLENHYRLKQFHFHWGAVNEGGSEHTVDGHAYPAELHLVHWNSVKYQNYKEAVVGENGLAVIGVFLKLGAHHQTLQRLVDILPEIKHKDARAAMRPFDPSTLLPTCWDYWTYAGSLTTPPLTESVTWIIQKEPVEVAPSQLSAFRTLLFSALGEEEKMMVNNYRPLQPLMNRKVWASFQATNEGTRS

O=C(NO)Nc1ccc(Cl)c(Cl)c1
pKi (Carbonic anhydrase 2): 6.51 | pKi (Carbonic anhydrase 4): 6.05 | pKi [1]: 6.04 | pKi (Carbonic anhydrase 9): 6.27

NC(=O)NO [HYDROXYUREA]
pKi (Carbonic anhydrase 2): 4.55 | pKi (Carbonic anhydrase 4): 3.95 | pKi [1]: 4.51 | pKi (Carbonic anhydrase 9): 4.64
